Test results published in ChEMBL document CHEMBL5647697, “Akt inhibition synergizes with polycomb repressive complex 2 inhibition in the treatment of multiple myeloma” (2019).
Calls of active or inactive are those of the source. The rule behind the calls is not given here.

What was measured:
[1] = system: OPM-2/BTZ; assay: Cytotoxicity against human OPM-2/BTZ cells assessed as reduction in cell viability at 0.3125 to 10 micromol/L after 48 hrs by MTS assay; type: functional, cell-based; conditions: dose 0.3125-10 µmol/L
How it was run: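 Seven myeloma lines (MM.1S, H929, OPM2/BTZ among them) exposed to TAS-117 at increasing concentrations up to 10 μmol/L for 48 h. Viability read by MTS against an untreated control; mean ± SD of triplicates.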

[2] = system: MM1.S; assay: Downregulation of EZH2 protein expression in human MM1.S cells at 0.3 to 5 micromol/L for 6 to 48 hrs by Western blot analysis; type: functional, cell-based; conditions: dose 0.3-5 µmol/L, time 6-48 hrs
How it was run: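 MM.1S and H929 cells exposed to TAS-117 at the indicated doses for 48 h, or to 5 μmol/L for the indicated times. Immunoblot with GAPDH, Akt and H3 as loading controls; EZH2 quantified relative to GAPDH.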

[3] = system: OPM-2; assay: Effects on EZH2 protein expression in human OPM-2 cells at 3 micromol/L incubated for 24 hrs by Western blot analysis; type: functional, cell-based; conditions: dose 3.0 µmol/L
[4] = target: T1, Serine/threonine-protein kinase AKT (Homo sapiens) (UniProt P31751+Q9Y243+P31749); assay: Inhibition of Akt phosphorylation in human NCI-H929 cells at 0.3 to 5 micromol/L for 6 to 48 hrs by Western blot analysis; type: cell-based; conditions: dose 0.3-5 µmol/L, time 6-48 hrs
T1 sequence (P31749 whole entry, looked up): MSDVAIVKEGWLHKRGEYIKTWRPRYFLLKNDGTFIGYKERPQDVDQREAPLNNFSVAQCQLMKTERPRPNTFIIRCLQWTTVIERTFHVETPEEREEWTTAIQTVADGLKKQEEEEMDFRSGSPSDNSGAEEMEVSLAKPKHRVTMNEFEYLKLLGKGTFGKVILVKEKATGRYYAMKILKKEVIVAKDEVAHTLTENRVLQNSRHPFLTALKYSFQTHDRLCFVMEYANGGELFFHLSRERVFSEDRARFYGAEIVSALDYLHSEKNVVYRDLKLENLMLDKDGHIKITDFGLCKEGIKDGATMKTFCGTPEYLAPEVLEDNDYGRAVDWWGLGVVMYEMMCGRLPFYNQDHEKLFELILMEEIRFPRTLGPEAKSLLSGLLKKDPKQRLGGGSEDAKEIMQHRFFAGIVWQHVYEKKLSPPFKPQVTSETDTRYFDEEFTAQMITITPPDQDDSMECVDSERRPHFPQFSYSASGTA
T1 sequence (P31751 whole entry, looked up): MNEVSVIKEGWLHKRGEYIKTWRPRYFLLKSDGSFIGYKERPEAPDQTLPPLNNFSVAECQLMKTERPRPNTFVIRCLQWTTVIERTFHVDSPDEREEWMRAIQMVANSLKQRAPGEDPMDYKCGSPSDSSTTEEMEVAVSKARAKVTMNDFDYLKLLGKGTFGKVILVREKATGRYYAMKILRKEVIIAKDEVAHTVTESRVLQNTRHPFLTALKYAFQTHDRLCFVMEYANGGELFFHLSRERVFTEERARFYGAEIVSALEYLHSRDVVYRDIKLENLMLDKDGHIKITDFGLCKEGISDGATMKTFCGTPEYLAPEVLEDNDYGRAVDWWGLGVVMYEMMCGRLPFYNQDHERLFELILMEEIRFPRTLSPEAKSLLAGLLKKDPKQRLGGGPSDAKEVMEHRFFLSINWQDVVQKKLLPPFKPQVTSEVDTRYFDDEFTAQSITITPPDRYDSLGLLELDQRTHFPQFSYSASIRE
T1 sequence (Q9Y243 whole entry, looked up): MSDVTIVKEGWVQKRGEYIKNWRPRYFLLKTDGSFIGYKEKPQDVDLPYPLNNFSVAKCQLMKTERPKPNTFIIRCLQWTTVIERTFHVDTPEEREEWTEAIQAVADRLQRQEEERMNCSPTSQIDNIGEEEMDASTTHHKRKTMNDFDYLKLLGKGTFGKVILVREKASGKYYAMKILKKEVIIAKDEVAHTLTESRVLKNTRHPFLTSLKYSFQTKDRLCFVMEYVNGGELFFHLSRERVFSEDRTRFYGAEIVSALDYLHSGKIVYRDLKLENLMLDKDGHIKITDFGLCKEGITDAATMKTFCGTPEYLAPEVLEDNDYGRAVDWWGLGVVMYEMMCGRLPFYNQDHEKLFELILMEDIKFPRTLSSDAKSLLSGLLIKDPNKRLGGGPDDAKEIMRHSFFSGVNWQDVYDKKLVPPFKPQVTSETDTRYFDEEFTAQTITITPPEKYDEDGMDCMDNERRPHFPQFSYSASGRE
How it was run: (§1)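 MM.1S and H929 cells were treated with graded doses for 48 h, or with 5 μmol/L for the stated times. Lysates were immunoblotted, with GAPDH, total Akt and H3 as loading controls.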

[5] = target: T1, Serine/threonine-protein kinase AKT (Homo sapiens); assay: Inhibition of Akt phosphorylation in human MM1.S cells at 0.3 to 5 micromol/L for 6 to 48 hrs by Western blot analysis; type: cell-based; conditions: dose 0.3-5 µmol/L, time 6-48 hrs; how it was run: as §1
[6] = system: NCI-H929; assay: Downregulation of CDK2 protein expression in human NCI-H929 cells incubated at 0.3 to 3 micromol/L for 48 hrs by Western blot analysis; type: functional, cell-based; conditions: dose 0.3-3 µmol/L
How it was run: (§2)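 MM.1S and H929 cells given TAS-117 at the indicated doses for 48 h. Protein levels assessed by immunoblot.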

[7] = system: NCI-H929; assay: Downregulation of CDK1 protein expression in human NCI-H929 cells incubated at 0.3 to 3 micromol/L for 48 hrs by Western blot analysis; type: functional, cell-based; conditions: dose 0.3-3 µmol/L; how it was run: as §2
[8] = system: MM1.S; assay: Downregulation of phospho-Rb protein expression in human MM1.S cells incubated at 0.3 to 3 micromol/L for 48 hrs by Western blot analysis; type: functional, cell-based; conditions: dose 0.3-3 µmol/L; how it was run: as §2
[9] = system: MM1.S; assay: Synergistic activity against human MM.1S cells assessed as combination index […] at 0.125 uM incubated for 48 hrs MTT assay; type: functional
How it was run: (§3)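 Cells were exposed to the EZH2/EZH1 inhibitor (UNC1999 or GSK126) for 72 h in total, with the Akt inhibitor added for the last 48 h. Viability was read by MTS assay relative to untreated control cells, in triplicate. The combination index for each dose pair came from isobologram analysis.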

[10] = system: MM1.S; assay: Synergistic activity against human MM.1S cells assessed as combination index preincubated in presence of 1.25 uM GSK126 […] at 0.25 uM incubated for 48 hrs by […]; type: functional; how it was run: as §3
[11] = system: MM1.S; assay: Synergistic activity against human MM.1S cells assessed as combination index […] at 0.25 uM incubated for 48 hrs by […]; type: functional; how it was run: as §3
[12] = system: MM1.S; assay: Synergistic activity against human MM.1S cells assessed as combination index […] compound addition at 0.25 uM incubated for 48 hrs by MTT assay; type: functional; how it was run: as §3
[13] = system: NCI-H929; assay: Synergistic activity against human NCI-H929 cells assessed as combination index preincubated in presence of 2.5 uM GSK126 […] at 0.125 uM incubated for 48 hrs by […]; type: functional; how it was run: as §3
[14] = system: NCI-H929; assay: Synergistic activity against human NCI-H929 cells assessed as combination index […] at 0.5 uM incubated for 48 hrs by […]; type: functional; how it was run: as §3
[15] = system: OPM-2/BTZ; assay: Synergistic activity against human OPM-2/BTZ cells assessed as combination index preincubated in presence of 2.5 uM GSK126 for 72 hrs followed by compound addition at 2 uM incubated for 48 hrs by MTT assay; type: functional
[16] = system: OPM-2/BTZ; assay: Synergistic activity against human OPM-2/BTZ cells assessed as combination index preincubated in presence of 5 uM GSK126 for 72 hrs followed by compound addition at 1 uM incubated for 48 hrs by MTT assay; type: functional
[17] = system: OPM-2; assay: Synergistic activity against human OPM-2 cells assessed as combination index preincubated in presence of 2.5 uM GSK126 for 72 hrs followed by compound addition at 5 uM incubated for 48 hrs by MTT assay; type: functional
[18] = system: OPM-2; assay: Synergistic activity against human OPM-2 cells assessed as combination index preincubated in presence of 5 uM GSK126 for 72 hrs followed by compound addition at 1.25 uM incubated for 48 hrs by MTT assay; type: functional
[19] = system: MM1.S; assay: Induction of apoptosis in human MM1.S cells assessed as necrotic cells at 2 micromol/L incubated for 12 hrs by annexin V/PI staining based flow cytometry (reference value: 0.17%); type: functional; conditions: dose 2 µmol/L, at 2 µM
[20] = system: MM1.S; assay: Induction of apoptosis in human MM1.S cells assessed as live cells at 2 micromol/L incubated for 12 hrs by annexin V/PI staining based flow cytometry (reference value: 88.2%); type: functional; conditions: dose 2 µmol/L, at 2 µM
[21] = system: MM1.S; assay: Induction of apoptosis in human MM1.S cells assessed as late apoptotic cells preincubated in presence of 5 micromol/L UNC1999 for 48 hrs followed by compound addition at 2 micromol/L incubated for 12 hrs by annexin V/PI staining based flow cytometry (reference value: 3.6%); type: functional; conditions: dose 2 µmol/L, at 2 µM
[22] = system: MM1.S; assay: Upregulation of EZH1 protein expression in human MM1.S cells at 0.03 to 3 micromol/L after 48 hrs by Western blot analysis; type: functional, cell-based; conditions: dose 0.03-3 µmol/L
How it was run: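 MM.1S and H929 cells were treated with graded TAS-117 for 48 h. EZH1 was detected by immunoblot and quantified relative to the GAPDH loading control.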

[23] = system: MM1.S; assay: Upregulation of FOXO3 in human MM1.S cells assessed as enhanced nuclear accumulation at 0.5 micromol/L after 24 hrs by immunofluorescence staining; type: functional, cell-based; conditions: dose 0.5 µmol/L
How it was run: (§4)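 MM.1S and H929 cells were treated with or without 0.5 μmol/L TAS-117 for 24 h. Cells were immunostained with anti-FOXO3. Jurkat cells served as positive control and cells without primary antibody as negative control. Read-out was the average fluorescence intensity of the nuclear FOXO3 fraction versus untreated cells.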

[24] = system: NCI-H929; assay: Upregulation of FOXO3 in human NCI-H929 cells assessed as enhanced nuclear accumulation at 0.5 micromol/L after 24 hrs by immunofluorescence staining; type: functional, cell-based; conditions: dose 0.5 µmol/L; how it was run: as §4
[25] = system: OPM-2; assay: Synergistic activity against human OPM-2 cells assessed as combination index preincubated in presence of 1.25 uM UNC1999 for 72 hrs followed by compound addition at 5 uM incubated for 48 hrs by MTT assay; type: functional
[26] = system: NCI-H929; assay: Induction of apoptosis in human NCI-H929 cells assessed as necrotic cells at 5 micromol/L incubated for 48 hrs by annexin V/PI staining based flow cytometry (reference value: 2.61%); type: functional; conditions: dose 5 µmol/L, at 5 µM
[27] = system: MM1.S; assay: Downregulation of EZH2 mRNA expression in human MM1.S cells in presence of 5 micromol/L UNC1999 for 72 hrs followed by compound addition at 2 micromol/L incubated for 24 hrs by qRT-PCR analysis; conditions: dose 2.0 µmol/L

C[C@]1(O)C[C@@](N)(c2ccc(-c3nc4n(c3-c3ccccc3)COc3ccncc3-4)cc2)C1 [PIFUSERTIB]
Activity [1]: Active | Activity [2]: Active | Activity [3]: inactive | inhibition [4]: Active | inhibition [5]: Active | Activity [6]: Active | Activity [7]: Active | Activity [8]: Active | CI [9]: 0.253 | CI [10]: 0.954 | CI [11]: 0.826 | CI [12]: 0.584 | CI [13]: 4.094 | CI [14]: 4.395 | CI [15]: 0.205 | CI [16]: 1.274 | CI [17]: 6.9 | CI [18]: 1.44 | Activity [19]: 0.23% | Activity [20]: 85.7% | Activity [21]: 25.3% | Activity [22]: Active | Activity [23]: Active | Activity [24]: Active | CI [25]: 1.743 | Activity [26]: 0.84% | Activity [27]: Active
